In ChEMBL document CHEMBL4033712, “Synthesis and biological evaluation of new C-12(α/β)-(N-) sulfamoyl-phenylamino-14-deoxy-andrographolide derivatives as potent anti-cancer agents” (Bioorg Med Chem Lett, 2017):

Experiments:
Assay type in all cases: functional
SK-MEL-28 = assay: Anticancer activity against human SK-MEL-28 cells assessed as cell growth at 10 uM after 48 hrs by sulforhodamine B assay relative to control; conditions: SK-MEL-28, 48 h, read-out: Activity
How it was run: (§1)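 Single-dose NCI-60 panel screen: compound added at 10 µM and the culture incubated 48 h. The end point was read by protein staining with sulforhodamine B. The value is percent growth of treated cells relative to untreated control cells, reported as a mean graph across the panel.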

TK-10 = assay: Anticancer activity against human TK10 cells assessed as cell growth at 10 uM after 48 hrs by sulforhodamine B assay relative to control; conditions: TK-10, 48 h, read-out: Activity
How it was run: (§2)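 NCI-60 single-dose screen: compound added at 10 µM, cultures incubated 48 h. End point by sulforhodamine B protein-binding dye. Value reported as percent growth of treated cells relative to untreated control cells.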

HCT-15 = assay: Anticancer activity against human HCT15 cells assessed as cell growth at 10 uM after 48 hrs by sulforhodamine B assay relative to control; conditions: HCT-15, 48 h, read-out: Activity; how it was run: as §1
A549 = assay: Anticancer activity against human A549/ATCC cells assessed as cell growth at 10 uM after 48 hrs by sulforhodamine B assay relative to control; conditions: A549, 48 h, read-out: Activity; how it was run: as §1
LOX IMVI = assay: Anticancer activity against human LOXIMVI cells assessed as cell growth at 10 uM after 48 hrs by sulforhodamine B assay relative to control; conditions: read-out: Activity; how it was run: as §1
NCI-H322M = assay: Anticancer activity against human NCI-H322M cells assessed as cell growth at 10 uM after 48 hrs by sulforhodamine B assay relative to control; conditions: read-out: Activity; how it was run: as §1
RPMI-8226 = assay: Anticancer activity against human RPMI8226 cells assessed as cell growth at 10 uM after 48 hrs by sulforhodamine B assay relative to control; conditions: RPMI-8226, 48 h, read-out: Activity; how it was run: as §1
Malme-3M = assay: Anticancer activity against human MALME-3M cells assessed as cell growth at 10 uM after 48 hrs by sulforhodamine B assay relative to control; conditions: read-out: Activity; how it was run: as §1
SN12C = assay: Anticancer activity against human SN12C cells assessed as cell growth at 10 uM after 48 hrs by sulforhodamine B assay relative to control; conditions: read-out: Activity; how it was run: as §1
OVCAR-3 = assay: Anticancer activity against human OVCAR3 cells assessed as cell growth at 10 uM after 48 hrs by sulforhodamine B assay relative to control; conditions: OVCAR-3, 48 h, read-out: Activity; how it was run: as §1
M14 = assay: Anticancer activity against human M14 cells assessed as cell growth at 10 uM after 48 hrs by sulforhodamine B assay relative to control; conditions: M14, 48 h, read-out: Activity; how it was run: as §1
K562 = assay: Anticancer activity against human K562 cells assessed as cell growth at 10 uM after 48 hrs by sulforhodamine B assay relative to control; conditions: K562, 48 h, read-out: Activity; how it was run: as §1
UACC-62 = assay: Anticancer activity against human UACC62 cells assessed as cell growth at 10 uM after 48 hrs by sulforhodamine B assay relative to control; conditions: UACC-62, 48 h, read-out: Activity; how it was run: as §2
UO-31 = assay: Anticancer activity against human UO31 cells assessed as cell growth at 10 uM after 48 hrs by sulforhodamine B assay relative to control; conditions: UO-31, 48 h, read-out: Activity; how it was run: as §2
HOP-62 = assay: Anticancer activity against human HOP62 cells assessed as cell growth at 10 uM after 48 hrs by sulforhodamine B assay relative to control; conditions: HOP-62, 48 h, read-out: Activity; how it was run: as §1
U-251 = assay: Anticancer activity against human U251 cells assessed as cell growth at 10 uM after 48 hrs by sulforhodamine B assay relative to control; conditions: U-251, 48 h, read-out: Activity; how it was run: as §2
SK-MEL-2 = assay: Anticancer activity against human SK-MEL-2 cells assessed as cell growth at 10 uM after 48 hrs by sulforhodamine B assay relative to control; conditions: SK-MEL-2, 48 h, read-out: Activity; how it was run: as §1
Hs-578T = assay: Anticancer activity against human Hs 578T cells assessed as cell growth at 10 uM after 48 hrs by sulforhodamine B assay relative to control; conditions: read-out: Activity; how it was run: as §1
T47D = assay: Anticancer activity against human T47D cells assessed as cell growth at 10 uM after 48 hrs by sulforhodamine B assay relative to control; conditions: read-out: Activity; how it was run: as §2
HCC 2998 = assay: Anticancer activity against human HCC2998 cells assessed as cell growth at 10 uM after 48 hrs by sulforhodamine B assay relative to control; conditions: HCC 2998, 48 h, read-out: Activity; how it was run: as §1
OVCAR-5 = assay: Anticancer activity against human OVCAR5 cells assessed as cell growth at 10 uM after 48 hrs by sulforhodamine B assay relative to control; conditions: OVCAR-5, 48 h, read-out: Activity; how it was run: as §1
OVCAR-8 = assay: Anticancer activity against human OVCAR8 cells assessed as cell growth at 10 uM after 48 hrs by sulforhodamine B assay relative to control; conditions: OVCAR-8, 48 h, read-out: Activity; how it was run: as §1
HCT-116 = assay: Anticancer activity against human HCT116 cells assessed as cell growth at 10 uM after 48 hrs by sulforhodamine B assay relative to control; conditions: HCT-116, 48 h, read-out: Activity; how it was run: as §1
786-0 = assay: Anticancer activity against human 786-0 cells assessed as cell growth at 10 uM after 48 hrs by sulforhodamine B assay relative to control; conditions: 786-0, 48 h, read-out: Activity; how it was run: as §1
KM12 = assay: Anticancer activity against human KM12 cells assessed as cell growth at 10 uM after 48 hrs by sulforhodamine B assay relative to control; conditions: KM12, 48 h, read-out: Activity; how it was run: as §1
NCI-H522 = assay: Anticancer activity against human NCI-H522 cells assessed as cell growth at 10 uM after 48 hrs by sulforhodamine B assay relative to control; conditions: NCI-H522, 48 h, read-out: Activity; how it was run: as §1
MDA-MB-435 = assay: Anticancer activity against human MDA-MB-435 cells assessed as cell growth at 10 uM after 48 hrs by sulforhodamine B assay relative to control; conditions: MDA-MB-435, 48 h, read-out: Activity; how it was run: as §1
SNB-75 = assay: Anticancer activity against human SNB75 cells assessed as cell growth at 10 uM after 48 hrs by sulforhodamine B assay relative to control; conditions: SNB-75, 48 h, read-out: Activity; how it was run: as §2
MDA-MB-231 = assay: Anticancer activity against human MDA-MB-231 cells assessed as cell growth at 10 uM after 48 hrs by sulforhodamine B assay relative to control; conditions: MDA-MB-231, 48 h, read-out: Activity; how it was run: as §1
ACHN = assay: Anticancer activity against human ACHN cells assessed as cell growth at 10 uM after 48 hrs by sulforhodamine B assay relative to control; conditions: read-out: Activity; how it was run: as §1
SW-620 = assay: Anticancer activity against human SW620 cells assessed as cell growth at 10 uM after 48 hrs by sulforhodamine B assay relative to control; conditions: SW-620, 48 h, read-out: Activity; how it was run: as §2
MCF7 = assay: Anticancer activity against human MCF7 cells assessed as cell growth at 10 uM after 48 hrs by sulforhodamine B assay relative to control; conditions: MCF7, 48 h, read-out: Activity; how it was run: as §1

| SMILES | growth at 10 µM (SK-MEL-28) [%] | growth at 10 µM (TK-10) [%] | growth at 10 µM (HCT-15) [%] | growth at 10 µM (A549) [%] | growth at 10 µM (LOX IMVI) [%] | growth at 10 µM (NCI-H322M) [%] | growth at 10 µM (RPMI-8226) [%] | growth at 10 µM (Malme-3M) [%] | growth at 10 µM (SN12C) [%] | growth at 10 µM (OVCAR-3) [%] | growth at 10 µM (M14) [%] | growth at 10 µM (K562) [%] | growth at 10 µM (UACC-62) [%] | growth at 10 µM (UO-31) [%] | growth at 10 µM (HOP-62) [%] | growth at 10 µM (U-251) [%] | growth at 10 µM (SK-MEL-2) [%] | growth at 10 µM (Hs-578T) [%] | growth at 10 µM (T47D) [%] | growth at 10 µM (HCC 2998) [%] | also measured |
| --- | --- | --- | --- | --- | --- | --- | --- | --- | --- | --- | --- | --- | --- | --- | --- | --- | --- | --- | --- | --- | --- |
| C=C1CC[C@@H]2[C@](C)(COC(C)=O)[C@H](OC(C)=O)CC[C@@]2(C)[C@H]1CC(Nc1ccc(S(=O)(=O)Nc2ccc(Cl)nn2)cc1)C1=CCOC1=O (some centres undefined) | 6.66 | 69.8 | -18.4 | 61.6 | -84.6 | 57 | -19.2 | 55.3 | -27.6 | -56.1 | 10.7 | 6.81 | -50 | 18.4 | 47.9 | -41.2 | 58.3 | 75.6 | 34.1 | 88.5 | growth at 10 µM (OVCAR-5): 44.6%; growth at 10 µM (OVCAR-8): 16.9%; growth at 10 µM (HCT-116): -34.1%; growth at 10 µM (786-0): 58.8%; growth at 10 µM (KM12): 27%; growth at 10 µM (NCI-H522): -34.5%; growth at 10 µM (MDA-MB-435): 8.13%; growth at 10 µM (SNB-75): 25.2%; growth at 10 µM (MDA-MB-231): 23.8%; growth at 10 µM (ACHN): 16.1%; growth at 10 µM (SW-620): -37.7%; growth at 10 µM (MCF7): 16.8% |
| C=C1CC[C@@H]2[C@](C)(COC(C)=O)[C@H](OC(C)=O)CC[C@@]2(C)[C@H]1CC(Nc1ccc(S(=O)(=O)Nc2nc(C)cc(C)n2)cc1)C1=CCOC1=O (some centres undefined) | 83.5 | 111 | 49.2 | 65.3 | -60.6 | 97.2 | 2.24 | 96.3 | 38.2 | 44.8 | 63.8 | 19.1 | 32.9 | 71.2 | 103 | 48.2 | 88.5 | 99.8 | 68.8 | 100 | growth at 10 µM (OVCAR-5): 103%; growth at 10 µM (OVCAR-8): 62%; growth at 10 µM (HCT-116): 39.2%; growth at 10 µM (786-0): 103%; growth at 10 µM (KM12): 64.7%; growth at 10 µM (NCI-H522): 22%; growth at 10 µM (MDA-MB-435): 67%; growth at 10 µM (SNB-75): 44.6%; growth at 10 µM (MDA-MB-231): 107%; growth at 10 µM (ACHN): 71.6%; growth at 10 µM (SW-620): 40%; growth at 10 µM (MCF7): 40.3% |
